TNAP act hiacc = increases human TNAP activity under high phosphate acceptor concentration; 200,000 tested, under 10 active; activation factor at 20 µM; purified TNAP, CDP-star luminescence, 1 M DEA, 30 min; hits give high values; 0 = EDTA background, 1 = DMSO-only activity; P05186; AID 1136;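 active means activation factor at least 2 at 20 µM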
Target sequence (P05186 whole entry, looked up): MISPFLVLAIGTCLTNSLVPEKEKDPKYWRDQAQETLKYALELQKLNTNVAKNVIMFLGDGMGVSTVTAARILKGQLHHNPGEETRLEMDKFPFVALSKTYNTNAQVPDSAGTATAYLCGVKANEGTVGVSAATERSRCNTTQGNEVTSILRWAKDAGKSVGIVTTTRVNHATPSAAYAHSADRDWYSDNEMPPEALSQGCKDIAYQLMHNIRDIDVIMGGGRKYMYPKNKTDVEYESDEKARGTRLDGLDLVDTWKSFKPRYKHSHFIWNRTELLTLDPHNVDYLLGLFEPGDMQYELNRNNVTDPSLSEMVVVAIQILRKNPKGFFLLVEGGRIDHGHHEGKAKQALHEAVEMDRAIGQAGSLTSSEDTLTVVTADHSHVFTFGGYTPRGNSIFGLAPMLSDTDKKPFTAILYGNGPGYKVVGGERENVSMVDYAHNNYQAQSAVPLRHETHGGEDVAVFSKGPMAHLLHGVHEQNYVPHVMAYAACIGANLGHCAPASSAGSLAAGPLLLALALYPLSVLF
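Dosing: 20 µM single point. System: human TNAP. Amount: TNAP 1/800 final. Incubation: 30 min, room temperature. Read-out: TNAP activation factor scaled between EDTA and DMSO control wells. Signal: luminescence from CDP-star hydrolysis. Medium: 1 M DEA, pH 9.8, Mg2+, Zn2+. Control set: EDTA negative control, DMSO positive control.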
BB579 growth dn = yeast BB579 growth reduction in restrictive medium. S. cerevisiae BB579 growth, OD615, 48 h. inhibition, % at 10 µM. 0.51% of 140,000 active. AID 804;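 active means inhibition above a set limit, 3 SD over the mean compound inhibition, cut at about 44% in these data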
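Test system: DeaD yeast strain BB579 / Buffer or medium: restrictive glucose-based CSMM-D medium / Doses: single 10 µM dose / Schedule: 4 h cell preincubation, 48 h compound exposure, 30 °C humidified / Technique: culture absorbance at 615 nm / Controls: amphotericin B positive control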
TNAP inh no acc = inhibitors of human TNAP without phosphate acceptor. P05186. purified TNAP, CDP-star luminescence, 30 min. inhibition, % at 20 µM. 0.26% of 200,000 active;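 active means tissue-nonspecific alkaline phosphatase inhibition above about 50% at 20 µM in the single-dose screen, limit read from the data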
Yeast lifespan up = yeast lifespan extension. S. cerevisiae growth with nicotinamide, OD615; deaD strain in restrictive glucose medium. inhibition of the nicotinamide effect, % at 10 µM. 0.68% of 130,000 active. AID 775;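 active means inhibition above a set limit, placed 3 SD over the median of all compounds, cut at about 26% in these data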
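assay system = DeaD-strain S. cerevisiae | buffer or medium = restrictive glucose medium | reagent = 1.5 mM nicotinamide | compound = 10 µM single point, 0.25% DMSO | incubation = 48 h compound exposure at 30 °C, humidified | signal = OD615 measurement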
TNAP inh hiacc = blocks human TNAP under high phosphate acceptor concentration; P05186; purified TNAP, CDP-star luminescence, 1 M DEA; inhibition, % at 20 µM; 0.03% of 200,000 active; AID 1135;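 active means over 50% inhibition of tissue-nonspecific alkaline phosphatase at 20 µM in the single-dose screen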
RAM inhibit = inhibitors of the yeast RAM network; S. cerevisiae dse1pr::URA3 reporter, 5-FOA growth OD615, 2 d; analog-sensitive cbk1-as2 kinase mutant strain; inhibition, % at 50 µM; 1.8% of 190,000 active; AID 868;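 active means inhibition above a set limit, 3 SD over mean compound inhibition, cut at about 8.4% in these data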;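 further: inhibition rescues growth on 5-FOA so higher OD means more RAM inhibition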
Hits are given with their value. Compounds with a hit are over-represented: about 2.8% of the library has one in this group of screens.

Results for COc1nc(Cc2ccc(Cl)cc2)nc2ccccc12 ?
TNAP act hiacc: inactive; TNAP inh no acc: inactive; TNAP inh hiacc: inactive; RAM inhibit: inactive

What do the screens show for `CCN(Cc1ccccc1)C(c1cccc(C#N)c1)c1nnnn1C(C)(C)C` (stereo unspecified)?
TNAP act hiacc: inactive; BB579 growth dn: inactive; TNAP inh no acc: inactive; Yeast lifespan up: inactive; TNAP inh hiacc: inactive; RAM inhibit: inactive

Results for Cc1nnc(SC/C=C/c2ccccc2)n(N)c1=O ?
TNAP act hiacc: inactive; TNAP inh no acc: inactive; TNAP inh hiacc: inactive; RAM inhibit: inactive

How did Cc1cc(-c2cccs2)n[nH]1 do in these assays?
TNAP act hiacc: inactive; BB579 growth dn: inactive; TNAP inh no acc: inactive; Yeast lifespan up: inactive; TNAP inh hiacc: inactive; RAM inhibit: inactive

What do the screens show for `CN1CCC(=NNC(=O)c2cn(-c3ccccc3)nc2-c2ccccc2)CC1`?
TNAP act hiacc: inactive; BB579 growth dn: inactive; TNAP inh no acc: inactive; Yeast lifespan up: inactive; TNAP inh hiacc: inactive; RAM inhibit: inactive

What do the screens show for `Cc1ccc(S(=O)(=O)c2c(N)n(CCN3CCOCC3)c3nc4ccccc4nc23)cc1C`?
TNAP act hiacc: inactive; BB579 growth dn: inactive; TNAP inh no acc: inactive; Yeast lifespan up: inactive; TNAP inh hiacc: inactive; RAM inhibit: 11

How did COc1ccc(C(=O)OCC(=O)NCCN2C(=O)CSC2=O)cc1 do in these assays?
TNAP act hiacc: inactive; TNAP inh no acc: inactive; TNAP inh hiacc: inactive; RAM inhibit: inactive

How did CN(c1ccc(C(=O)NCCSCc2ccccc2)cc1)S(=O)(=O)c1ccccc1 do in these assays?
TNAP act hiacc: inactive; BB579 growth dn: inactive; TNAP inh no acc: inactive; Yeast lifespan up: inactive; TNAP inh hiacc: inactive; RAM inhibit: inactive

How did COC(=O)c1cc(=O)n(-c2ccc(F)cc2)c(=Nc2ccc(F)cc2)s1 do in these assays?
TNAP act hiacc: inactive; BB579 growth dn: inactive; TNAP inh no acc: inactive; Yeast lifespan up: 29.0; TNAP inh hiacc: inactive; RAM inhibit: inactive

How did O=C(c1ccc(Cl)c(Cl)c1)N1CCC(=O)N(C(COCc2cccc(Cl)c2)Cc2ccccc2)CC1 (stereo unspecified) do in these assays?
TNAP act hiacc: inactive; BB579 growth dn: inactive; TNAP inh no acc: inactive; Yeast lifespan up: inactive; TNAP inh hiacc: inactive; RAM inhibit: 10

Results for CCCC(=O)Oc1ccc(N(C(=O)CCC)S(=O)(=O)c2cccc([N+](=O)[O-])c2)cc1 ?
TNAP act hiacc: inactive; BB579 growth dn: inactive; TNAP inh no acc: inactive; Yeast lifespan up: inactive; TNAP inh hiacc: inactive; RAM inhibit: inactive

Results for COc1ccc2[nH]cc(C(=O)CNc3nc(C)cs3)c2c1 ?
TNAP act hiacc: inactive; BB579 growth dn: inactive; TNAP inh no acc: 56; Yeast lifespan up: inactive; TNAP inh hiacc: inactive; RAM inhibit: inactive

How did CCCSc1nc(C)cc(=O)[nH]1 do in these assays?
TNAP act hiacc: inactive; BB579 growth dn: inactive; TNAP inh no acc: inactive; Yeast lifespan up: inactive; TNAP inh hiacc: inactive; RAM inhibit: inactive

What do the screens show for `Cc1oc(C(C)(C)C)cc1C(=O)Nc1cccc(/C=C/C(=O)O)c1`?
TNAP act hiacc: inactive; BB579 growth dn: inactive; TNAP inh no acc: inactive; Yeast lifespan up: inactive; TNAP inh hiacc: inactive; RAM inhibit: 8.4

How did COc1ccc(-c2nc3c4c(ncn3n2)-c2ccccc2CC42CCCC2)cc1 do in these assays?
TNAP act hiacc: inactive; BB579 growth dn: inactive; TNAP inh no acc: inactive; Yeast lifespan up: inactive; TNAP inh hiacc: inactive; RAM inhibit: inactive

How did CN(C)S(=O)(=O)c1cc(NC(=O)COC(=O)Cc2cccc3ccccc23)ccc1Cl do in these assays?
TNAP act hiacc: inactive; BB579 growth dn: inactive; TNAP inh no acc: inactive; Yeast lifespan up: inactive; TNAP inh hiacc: inactive; RAM inhibit: 8.7

How did Cc1noc(C)c1COc1ccc(C(=O)OCc2nnc(-c3ccc(Cl)cc3)o2)cc1 do in these assays?
TNAP act hiacc: inactive; BB579 growth dn: inactive; TNAP inh no acc: inactive; Yeast lifespan up: inactive; TNAP inh hiacc: inactive; RAM inhibit: 10.0

How did Cc1c(NC(=O)C(C)Sc2nc3ccccc3c(=O)n2CCO)c(=O)n(-c2ccccc2)n1C (stereo unspecified) do in these assays?
TNAP act hiacc: inactive; BB579 growth dn: inactive; TNAP inh no acc: inactive; Yeast lifespan up: inactive; TNAP inh hiacc: inactive; RAM inhibit: inactive

How did CCCn1c(SCC(=O)NC(C)(C)C)nnc1-c1ccco1 do in these assays?
TNAP act hiacc: inactive; TNAP inh no acc: inactive; TNAP inh hiacc: inactive; RAM inhibit: inactive

What do the screens show for `O=C(NNC(=O)c1cccs1)c1ccco1`?
TNAP act hiacc: inactive; TNAP inh no acc: inactive; TNAP inh hiacc: inactive; RAM inhibit: inactive

What do the screens show for `Cn1c(=O)c2c(=O)cc(NNC(=O)C(C)(C)C)[nH]c2n(C)c1=O`?
TNAP act hiacc: inactive; BB579 growth dn: inactive; TNAP inh no acc: inactive; Yeast lifespan up: 28; TNAP inh hiacc: inactive; RAM inhibit: inactive

What do the screens show for `CC(=O)Nc1ccc(-c2cn3cc(C)ccc3n2)cc1`?
TNAP act hiacc: inactive; BB579 growth dn: inactive; TNAP inh no acc: inactive; Yeast lifespan up: inactive; TNAP inh hiacc: inactive; RAM inhibit: inactive

What do the screens show for `CC(C)C(=O)Nc1ccc(C(=O)NNC(=S)NC(=O)c2ccccc2[N+](=O)[O-])cc1`?
TNAP act hiacc: inactive; TNAP inh no acc: inactive; TNAP inh hiacc: inactive; RAM inhibit: inactive

How did Cc1ccc([N+](=O)[O-])cc1NC(=S)NC(=O)c1cccs1 do in these assays?
TNAP act hiacc: inactive; BB579 growth dn: inactive; TNAP inh no acc: inactive; Yeast lifespan up: inactive; TNAP inh hiacc: inactive; RAM inhibit: inactive

What do the screens show for `COc1ccc(-c2nncnn2)cc1`?
TNAP act hiacc: inactive; BB579 growth dn: 79; TNAP inh no acc: inactive; TNAP inh hiacc: inactive; RAM inhibit: inactive

How did COc1cccc(/C=C/C(=C2/C(=O)N(c3ccccc3)N=C2C)c2ccc(Br)cc2)c1OC do in these assays?
TNAP act hiacc: inactive; BB579 growth dn: inactive; TNAP inh no acc: inactive; Yeast lifespan up: inactive; TNAP inh hiacc: inactive; RAM inhibit: 8.7

How did CCOC(=O)Cn1c(=O)c2c(nc3n2CCN3Cc2ccccc2)n(C)c1=O do in these assays?
TNAP act hiacc: inactive; BB579 growth dn: inactive; TNAP inh no acc: inactive; Yeast lifespan up: 29; TNAP inh hiacc: inactive; RAM inhibit: inactive

Results for COc1ccc(NC(=O)C2CCCN2S(=O)(=O)c2cccc3cccnc23)c(OC)c1 (stereo unspecified) ?
TNAP act hiacc: inactive; BB579 growth dn: 98.2; TNAP inh no acc: inactive; Yeast lifespan up: inactive; TNAP inh hiacc: inactive; RAM inhibit: inactive

Results for CCOC(=O)c1c(/N=C/c2cc([N+](=O)[O-])ccc2O)sc(C)c1C ?
TNAP act hiacc: inactive; BB579 growth dn: 61.4; TNAP inh no acc: inactive; Yeast lifespan up: inactive; TNAP inh hiacc: inactive; RAM inhibit: inactive

What do the screens show for `O=C(CN1C(=O)c2ccccc2C1=O)Nc1sc2c(c1C(=O)NCC1CCCO1)CCC2` (stereo unspecified)?
TNAP act hiacc: inactive; BB579 growth dn: inactive; TNAP inh no acc: inactive; Yeast lifespan up: inactive; TNAP inh hiacc: inactive; RAM inhibit: inactive

Results for COc1cccc(/C=C/C(=O)OCC(=O)Nc2ccc(S(=O)(=O)N3CCCC3)cc2)c1 ?
TNAP act hiacc: inactive; BB579 growth dn: inactive; TNAP inh no acc: inactive; Yeast lifespan up: inactive; TNAP inh hiacc: inactive; RAM inhibit: 9.8

Source: PubChem (several laboratories)
